# Results: ChEMBL document CHEMBL2417474, “Synthesis, antiproliferative and anti-inflammatory activities of some novel 6-aryl-2-(p-(methanesulfonyl)phenyl)-4,5-dihydropyridazi-3(2H)-ones” (Eur J Med Chem, 2013)
# What was measured:
# Format in all cases: functional
# BT-549 = test: Growth inhibition of human BT549 cells assessed as cell growth at 10 uM after 48 hrs by sulforhodamine B assay; conditions: BT-549, 48 h, read-out: Activity
# MDA-MB-231 [1] = test: Growth inhibition of human MDA-MB-231 cells assessed as cell growth at 10 uM after 48 hrs by sulforhodamine B assay; conditions: MDA-MB-231, 48 h, read-out: Activity
# 786-0 = test: Growth inhibition of human 786-0 cells assessed as cell growth at 10 uM after 48 hrs by sulforhodamine B assay; conditions: 786-0, 48 h, read-out: Activity
# OVCAR-8 = test: Growth inhibition of human OVCAR8 cells assessed as cell growth at 10 uM after 48 hrs by sulforhodamine B assay; conditions: OVCAR-8, 48 h, read-out: Activity
# OVCAR-4 = test: Growth inhibition of human OVCAR4 cells assessed as cell growth at 10 uM after 48 hrs by sulforhodamine B assay; conditions: OVCAR-4, 48 h, read-out: Activity
# OVCAR-3 = test: Growth inhibition of human OVCAR3 cells assessed as cell growth at 10 uM after 48 hrs by sulforhodamine B assay; conditions: OVCAR-3, 48 h, read-out: Activity
# SW-620 [2] = test: Growth inhibition of human SW620 cells assessed as cell growth at 10 uM after 48 hrs by sulforhodamine B assay; conditions: SW-620, 48 h, read-out: Activity
# Summary of the method: (§1)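 Single-dose NCI screen. Tumor lines were cultured in medium with 5% fetal calf serum and 2 mM L-glutamine, preincubated 24 h, then given compound in DMSO. After 48 h continuous exposure, cell growth was estimated by sulforhodamine B protein assay.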
# KM12 [3] = test: Growth inhibition of human KM12 cells assessed as cell growth at 10 uM after 48 hrs by sulforhodamine B assay; conditions: KM12, 48 h, read-out: Activity
# NCI-H226 [4] = test: Growth inhibition of human NCI-H226 cells assessed as cell growth at 10 uM after 48 hrs by sulforhodamine B assay; conditions: NCI-H226, 48 h, read-out: Activity
# HOP-92 = test: Growth inhibition of human HOP92 cells assessed as cell growth at 10 uM after 48 hrs by sulforhodamine B assay; conditions: HOP-92, 48 h, read-out: Activity
# SR [5] = test: Growth inhibition of human SR cells assessed as cell growth at 10 uM after 48 hrs by sulforhodamine B assay; conditions: read-out: Activity; summary of the method: as §1
# MOLT-4 [6] = test: Growth inhibition of human MOLT4 cells assessed as cell growth at 10 uM after 48 hrs by sulforhodamine B assay; conditions: MOLT-4, 48 h, read-out: Activity
# T47D = test: Growth inhibition of human T47D cells after 48 hrs by sulforhodamine B assay
# Summary of the method: (§2)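 NCI 60-line panel. Cells were grown in medium with 5% fetal calf serum and 2 mM L-glutamine and preincubated 24 h in plates. Compound in DMSO was added at 10^-4 to 10^-8 M (five 10-fold levels), with continuous exposure for 48 h. Growth was read by SRB protein staining. GI50 is the concentration giving 50% reduction in net protein increase versus control cells.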
# [7] = Growth inhibition of human Hs 578T cells after 48 hrs by sulforhodamine B assay
# Summary of the method: (§3)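 NCI 60-cell-line panel grown in RPMI-type medium with 5% fetal calf serum and 2 mM L-glutamine. Cells preincubated 24 h, then exposed continuously for 48 h to compound in DMSO at 10^-4 to 10^-8 M (five 10-fold levels). Growth read by SRB protein stain. GI50 is the concentration giving a 50% reduction in net protein increase relative to control cells.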
# MDA-MB-231 [8] = test: Growth inhibition of human MDA-MB-231 cells after 48 hrs by sulforhodamine B assay; conditions: MDA-MB-231, 48 h; summary of the method: as §3
# DU-145 = test: Growth inhibition of human DU145 cells after 48 hrs by sulforhodamine B assay; conditions: DU-145, 48 h; for CC50: read-out: LC50 (the source's name); summary of the method: as §3
# MCF7 = test: Growth inhibition of human MCF7 cells after 48 hrs by sulforhodamine B assay; conditions: MCF7, 48 h; summary of the method: as §3
# UO-31 = test: Growth inhibition of human UO31 cells after 48 hrs by sulforhodamine B assay; conditions: UO-31, 48 h; summary of the method: as §2
# OVCAR-5 = test: Growth inhibition of human OVCAR5 cells after 48 hrs by sulforhodamine B assay; conditions: OVCAR-5, 48 h; for CC50: read-out: LC50 (the source's name)
# Summary of the method: (§4)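 NCI 60-cell-line panel. Cells were grown in medium with 5% fetal calf serum and 2 mM L-glutamine, then preincubated 24 h in plates. Compounds were added from DMSO at five 10-fold concentrations from 100 to 0.01 µM and left on cells continuously for 48 h. Cell growth was read by sulforhodamine B protein stain. GI50 is the concentration that halves net protein increase relative to control cells.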
# UACC-62 = test: Growth inhibition of human UACC62 cells after 48 hrs by sulforhodamine B assay; conditions: UACC-62, 48 h; summary of the method: as §2
# SK-MEL-28 = test: Growth inhibition of human SK-MEL-28 cells after 48 hrs by sulforhodamine B assay; conditions: SK-MEL-28, 48 h; for CC50: read-out: LC50 (the source's name); summary of the method: as §4
# MDA-MB-435 = test: Growth inhibition of human MDA-MB-435 cells after 48 hrs by sulforhodamine B assay; conditions: MDA-MB-435, 48 h; summary of the method: as §4
# U-251 = test: Growth inhibition of human U251 cells after 48 hrs by sulforhodamine B assay; conditions: U-251, 48 h; for CC50: read-out: LC50 (the source's name); summary of the method: as §2
# SW-620 [9] = test: Growth inhibition of human SW620 cells after 48 hrs by sulforhodamine B assay; conditions: SW-620, 48 h; for CC50: read-out: LC50 (the source's name); summary of the method: as §2
# KM12 [10] = test: Growth inhibition of human KM12 cells after 48 hrs by sulforhodamine B assay; conditions: KM12, 48 h; summary of the method: as §3
# NCI-H522 = test: Growth inhibition of human NCI-H522 cells after 48 hrs by sulforhodamine B assay; conditions: NCI-H522, 48 h; summary of the method: as §4
# NCI-H226 [11] = test: Growth inhibition of human NCI-H226 cells after 48 hrs by sulforhodamine B assay; conditions: NCI-H226, 48 h; for CC50: read-out: LC50 (the source's name); summary of the method: as §4
# NCI-H23 = test: Growth inhibition of human NCI-H23 cells after 48 hrs by sulforhodamine B assay; conditions: NCI-H23, 48 h; for CC50: read-out: LC50 (the source's name); summary of the method: as §4
# SR [12] = test: Growth inhibition of human SR cells after 48 hrs by sulforhodamine B assay; summary of the method: as §4
# MOLT-4 [13] = test: Growth inhibition of human MOLT4 cells after 48 hrs by sulforhodamine B assay; conditions: MOLT-4, 48 h; summary of the method: as §4
smiles,measurement,setting,value
Cc1cc(O)ccc1C1=NN(c2ccc(S(C)(=O)=O)cc2)C(=O)CC1,growth at 10 µM,BT-549,58.2%
same,growth at 10 µM,MDA-MB-231 [1],74.8%
same,growth at 10 µM,786-0,84.1%
same,growth at 10 µM,OVCAR-8,92.3%
same,growth at 10 µM,OVCAR-4,98%
same,growth at 10 µM,OVCAR-3,65.1%
same,growth at 10 µM,SW-620 [2],46.6%
same,growth at 10 µM,KM12 [3],47.6%
same,growth at 10 µM,NCI-H226 [4],93.3%
same,growth at 10 µM,HOP-92,92.8%
same,growth at 10 µM,SR [5],12.3%
same,growth at 10 µM,MOLT-4 [6],52.7%
same,GI50,T47D,20.2 µM
same,LC50,T47D,> 100 µM
same,TGI,T47D,> 100 µM
same,GI50,[7],4.15 µM
same,LC50 (concentration giving 50% net cell kill),[7],> 100 µM
same,TGI,[7],> 100 µM
same,GI50,MDA-MB-231 [8],17.1 µM
same,LC50,MDA-MB-231 [8],> 100 µM
same,TGI,MDA-MB-231 [8],> 100 µM
same,GI50,DU-145,24.7 µM
same,TGI,DU-145,> 100 µM
same,CC50,DU-145,> 100 µM
same,GI50,MCF7,20.7 µM
same,LC50 (concentration killing 50% of cells),MCF7,> 100 µM
same,TGI,MCF7,> 100 µM
same,GI50,UO-31,14.8 µM
same,LC50 (concentration killing 50% of cells),UO-31,> 100 µM
same,TGI,UO-31,> 100 µM
same,GI50,OVCAR-5,53.8 µM
same,TGI,OVCAR-5,> 100 µM
same,CC50,OVCAR-5,> 100 µM
same,GI50,UACC-62,4 µM
same,LC50 (50% net cell kill concentration),UACC-62,> 100 µM
same,TGI,UACC-62,> 100 µM
same,GI50,SK-MEL-28,9.56 µM
same,TGI,SK-MEL-28,> 100 µM
same,CC50,SK-MEL-28,> 100 µM
same,GI50,MDA-MB-435,1.28 µM
same,LC50 (concentration killing 50% of starting cells),MDA-MB-435,> 100 µM
same,TGI,MDA-MB-435,5.83 µM
same,GI50,U-251,4.3 µM
same,TGI,U-251,> 100 µM
same,CC50,U-251,> 100 µM
same,GI50,SW-620 [9],3.32 µM
same,TGI,SW-620 [9],> 100 µM
same,CC50,SW-620 [9],> 100 µM
same,GI50,KM12 [10],4.22 µM
same,LC50,KM12 [10],> 100 µM
same,TGI,KM12 [10],> 100 µM
same,GI50,NCI-H522,2.53 µM
same,LC50 (concentration killing 50% of starting cells),NCI-H522,> 100 µM
same,TGI,NCI-H522,8.6 µM
same,GI50,NCI-H226 [11],> 100 µM
same,TGI,NCI-H226 [11],> 100 µM
same,CC50,NCI-H226 [11],> 100 µM
same,GI50,NCI-H23,38.5 µM
same,TGI,NCI-H23,> 100 µM
same,CC50,NCI-H23,> 100 µM
same,GI50,SR [12],3.39 µM
same,LC50,SR [12],> 100 µM
same,TGI,SR [12],> 100 µM
same,GI50,MOLT-4 [13],14.3 µM
same,LC50,MOLT-4 [13],> 100 µM
same,TGI,MOLT-4 [13],> 100 µM
Cc1ccc(C2=NN(c3ccc(S(C)(=O)=O)cc3)C(=O)CC2)cc1,growth at 10 µM,BT-549,11.3%
same,growth at 10 µM,MDA-MB-231 [1],47.8%
same,growth at 10 µM,786-0,38.3%
same,growth at 10 µM,OVCAR-8,31.8%
same,growth at 10 µM,OVCAR-4,60.8%
same,growth at 10 µM,OVCAR-3,-14.7%
same,growth at 10 µM,SW-620 [2],8.58%
same,growth at 10 µM,KM12 [3],35%
same,growth at 10 µM,NCI-H226 [4],77.6%
same,growth at 10 µM,HOP-92,60.9%
same,growth at 10 µM,SR [5],4.47%
same,growth at 10 µM,MOLT-4 [6],20.1%
same,GI50,T47D,2.08 µM
same,LC50,T47D,> 100 µM
same,TGI,T47D,> 100 µM
same,GI50,[7],0.46 µM
same,LC50 (concentration giving 50% net cell kill),[7],> 100 µM
same,GI50,MDA-MB-231 [8],0.83 µM
same,LC50,MDA-MB-231 [8],> 100 µM
same,TGI,MDA-MB-231 [8],> 100 µM
same,GI50,DU-145,2.91 µM
same,TGI,DU-145,> 100 µM
same,CC50,DU-145,> 100 µM
same,GI50,MCF7,1.38 µM
same,LC50 (concentration killing 50% of cells),MCF7,> 100 µM
same,TGI,MCF7,> 100 µM
same,GI50,UO-31,4.72 µM
same,LC50 (concentration killing 50% of cells),UO-31,> 100 µM
same,TGI,UO-31,> 100 µM
same,GI50,OVCAR-5,3.69 µM
same,TGI,OVCAR-5,> 100 µM
same,CC50,OVCAR-5,> 100 µM
same,GI50,UACC-62,0.46 µM
same,LC50 (50% net cell kill concentration),UACC-62,> 100 µM
same,TGI,UACC-62,> 100 µM
same,GI50,SK-MEL-28,0.66 µM
same,TGI,SK-MEL-28,> 100 µM
same,CC50,SK-MEL-28,> 100 µM
same,GI50,MDA-MB-435,0.12 µM
same,LC50 (concentration killing 50% of starting cells),MDA-MB-435,> 100 µM
same,TGI,MDA-MB-435,0.39 µM
same,GI50,U-251,0.45 µM
same,TGI,U-251,> 100 µM
same,CC50,U-251,> 100 µM
same,GI50,SW-620 [9],0.34 µM
same,TGI,SW-620 [9],> 100 µM
same,CC50,SW-620 [9],> 100 µM
same,GI50,KM12 [10],0.44 µM
same,LC50,KM12 [10],> 100 µM
same,TGI,KM12 [10],> 100 µM
same,GI50,NCI-H522,0.22 µM
same,LC50 (concentration killing 50% of starting cells),NCI-H522,> 100 µM
same,TGI,NCI-H522,1 µM
same,GI50,NCI-H226 [11],0.43 µM
same,TGI,NCI-H226 [11],> 100 µM
same,CC50,NCI-H226 [11],> 100 µM
same,GI50,NCI-H23,2.5 µM
same,TGI,NCI-H23,> 100 µM
same,CC50,NCI-H23,> 100 µM
same,GI50,SR [12],0.29 µM
same,LC50,SR [12],> 100 µM
same,TGI,SR [12],> 100 µM
same,GI50,MOLT-4 [13],0.86 µM
same,LC50,MOLT-4 [13],> 100 µM
same,TGI,MOLT-4 [13],> 100 µM
